Test results: the array DNA melting data of Ke et al. (doi:10.1101/2024.01.08.574731)

Columns and labels:
[1] = folding enthalpy; higher = less favourable; fluorescence melt of hairpins on a sequencing array, two-state fit; settings: sodium 0.088 M
Outline: (§1)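 Melting temperature and folding enthalpy were obtained by bootstrapped two-state fitting. Fits used Cy3 fluorescence of library hairpins with annealed Cy3 and quencher oligos on a sequenced MiSeq flow cell, imaged in 50 mM Na-HEPES pH 8.0, 25 mM NaCl in 2.5 °C steps up to 60 °C and normalised to pre-quench Cy3 and control constructs. Four replicates were combined by inverse-variance weighting, and fitted temperatures were raised by 9.35 °C to match UV melts.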

[2] = melting temperature; fluorescence melt of hairpins on a sequencing array, two-state fit, raised by 9.35 °C to match UV melts; settings: sodium 0.088 M
Outline: as §1

Sequence	folding enthalpy [1]	Tm [2]
GGCGCCGAAAGGCTTGCC ((((((....)))..)))	-19.9 kcal/mol	53.4 °C
GGCGCCGGAAACAGCGCC (((((.(....).)))))	-34.8 kcal/mol	65.2 °C
GGCGCTCCGAAAGGAGCC (((..(((....))))))	-7.43 kcal/mol	47.8 °C
GGCGCTCGAAAGAGGGCC (((.(((....))).)))	-39.6 kcal/mol	68.4 °C
GGCGCTGGAAACAACGCC ((((.((....)).))))	-41 kcal/mol	55.2 °C
GGCGCTGGAAACAGCACC ((.((((....)))).))	-29.7 kcal/mol	54.8 °C
GGCGGCGAAAGCCCGGCC ((((((....)))..)))	-17.7 kcal/mol	61.5 °C
GGCGGCGAAAGCCGCGCC ((((((....)))..)))	-6.34 kcal/mol	68 °C
GGCGGCGAAAGCCGGGCC ((((((....)))..)))	-10.1 kcal/mol	58.1 °C
GGCGGTACGAAAGTAGCC (((..(((....))))))	-18.8 kcal/mol	50.7 °C
GGCGGTCCGAAAGGAGCC (((..(((....))))))	-17.7 kcal/mol	46.6 °C
GGCGTAGGAAACCACGCC (((((.(....).)))))	-53.2 kcal/mol	56.2 °C
GGCGTAGGAAACTATGCC (((.(((....))).)))	-41.8 kcal/mol	53.5 °C
GGCGTCGAAAGACACGCC ((((((....)))..)))	-32 kcal/mol	55 °C
GGCGTCGAAAGACGAGCC ((((((....)))..)))	-16.7 kcal/mol	54 °C
GGCGTCGAAAGACTCGCC ((((((....)))..)))	-20.6 kcal/mol	50.1 °C
GGCGTCGAAAGACTTGCC ((((((....)))..)))	-24.6 kcal/mol	48.9 °C
GGCGTCGGAAACGGTGCC (((..((....))..)))	-30.6 kcal/mol	51.6 °C
GGCGTGCGAAAGCAGCC (((.(((....))))))	-26.9 kcal/mol	67.8 °C
GGCGTGGGAAACCACGTC (.(((((....))))).)	-21.1 kcal/mol	62.3 °C
GGCGTGGGAAACTACGCC (((((.(....).)))))	-48 kcal/mol	61.2 °C
GGCGTGGGAAACTGCGCC ((((..(....)..))))	-52.5 kcal/mol	55.7 °C
GGCGTTGGAAACAATGCC (((.(((....))).)))	-53.7 kcal/mol	56.5 °C

Sequence	folding enthalpy [1]	Tm [2]
GGCTAAGCGAAAGCTGCC (((..(((....))))))	-23.7 kcal/mol	54.6 °C
GGCTAAGGAAACTTGGCC (((.(((....))).)))	-29.6 kcal/mol	50.4 °C
GGCTAATCGAAAGATGCC (((..(((....))))))	-27.2 kcal/mol	45.2 °C
GGCTACCCGAAAGGGGCC (((..(((....))))))	-18.9 kcal/mol	50.6 °C
GGCTACCGAAAGGTCGCC (((.(((....))).)))	-39.2 kcal/mol	58.6 °C
GGCTACCGAAAGGTGCC (((.(((....))))))	-31.3 kcal/mol	61.2 °C
GGCTACGAAAGTATAGCC ((((((....)))..)))	-25.1 kcal/mol	49.9 °C
GGCTACGAAAGTATTGCC ((((((....)))..)))	-20.1 kcal/mol	44.1 °C
GGCTACGGAAACACAGCC ((((..(....)..))))	-23.6 kcal/mol	35.5 °C
GGCTACGGAAACGCAGCC ((((.((....)).))))	-53 kcal/mol	52.6 °C
GGCTAGAAATAGCC (((((....)))))	-24.6 kcal/mol	51.5 °C
GGCTAGCCGAAAGGCGCC (((..(((....))))))	-15.9 kcal/mol	59 °C
GGCTAGCGAAAGCTGCC (((.(((....))))))	-22.7 kcal/mol	64.3 °C
GGCTAGCGAAAGCTTGCC (((.(((....))).)))	-36.3 kcal/mol	65.6 °C
GGCTAGGAAACTAGCC ((((((....))))))	-34.8 kcal/mol	60.4 °C
GGCTAGGGAAACCTAGCC (((((((....)))))))	-42.6 kcal/mol	67.5 °C
GGCTAGGGAAACCTGGTC (.(.(((....))).).)	-30.6 kcal/mol	35.5 °C
GGCTAGGGAAACTTGGCC (((.(.(....).).)))	-25.9 kcal/mol	40.6 °C
GGCTAGTCGAAAGACGCC (((..(((....))))))	-19.9 kcal/mol	52.3 °C
GGCTATCGAAAGATGCC (((.(((....))))))	-25.3 kcal/mol	52.8 °C
GGCTATGGAAACATGGCC (((.(((....))).)))	-53.7 kcal/mol	53.2 °C
GGCTCAGGAAACCAAGCC ((((..(....)..))))	-31.6 kcal/mol	35.3 °C
GGCTCAGGAAACTGGGTC (.(.(((....))).).)	-25.9 kcal/mol	38 °C

Sequence	folding enthalpy [1]	Tm [2]
GGCTCCCCGAAAGGGGCC (((..(((....))))))	-12 kcal/mol	50.9 °C
GGCTCCCGAAAGGGCGCC (((.(((....))).)))	-33.6 kcal/mol	62.6 °C
GGCTCCGAAAGGATAGCC ((((((....)))..)))	-39.5 kcal/mol	52.4 °C
GGCTCCGAAAGGATCGCC ((((((....)))..)))	-21.7 kcal/mol	47.2 °C
GGCTCCGAAAGGATGGCC ((((((....)))..)))	-30.9 kcal/mol	52.3 °C
GGCTCCGGAAACAGAGCC (((((.(....).)))))	-34 kcal/mol	50.5 °C
GGCTCCGGAAACGGAACC ((.((((....)))).))	-28.9 kcal/mol	51.1 °C
GGCTCGGCGAAAGCCGCC (((..(((....))))))	-8.18 kcal/mol	43 °C
GGCTCGGGAAACCAAGCC ((((.((....)).))))	-35.3 kcal/mol	48.8 °C
GGCTCGTCGAAAGACGCC (((..(((....))))))	-9.65 kcal/mol	42 °C
GGCTCTGGAAACGGAGCC (((((.(....).)))))	-47.1 kcal/mol	60 °C
GGCTGATCGAAAGATGCC (((..(((....))))))	-22.6 kcal/mol	43.9 °C
GGCTGCGAAAGCAATGCC ((((((....)))..)))	-22 kcal/mol	55 °C
GGCTGCGAAAGCACCGCC ((((((....)))..)))	-20.7 kcal/mol	54.1 °C
GGCTGCGAAAGCAGCGCC ((((((....)))..)))	-5.65 kcal/mol	68.8 °C
GGCTGCGAAAGCATGGCC ((((((....)))..)))	-31.8 kcal/mol	54.6 °C
GGCTGCGGAAACACAGCC (((((.(....).)))))	-42 kcal/mol	56 °C
GGCTGGGCGAAAGCCGCC (((..(((....))))))	-19.6 kcal/mol	58.4 °C
GGCTGGGGAAACCCGGTC (.(.(((....))).).)	-28.5 kcal/mol	46.1 °C
GGCTGTCCGAAAGGAGCC (((..(((....))))))	-25.1 kcal/mol	47.4 °C
GGCTGTCGAAAGACCGCC (((.(((....))).)))	-36.6 kcal/mol	56.6 °C
GGCTGTCGAAAGACTGCC (((.(((....))).)))	-41.2 kcal/mol	63 °C
GGCTGTGCGAAAGCAGCC (((..(((....))))))	-27.1 kcal/mol	57.5 °C

Sequence	folding enthalpy [1]	Tm [2]
GGCTGTGGAAACACGGTC (.(.(((....))).).)	-28.1 kcal/mol	44.4 °C
GGCTTAGGAAACTAAGCC (((((((....)))))))	-48.5 kcal/mol	62.9 °C
GGCTTCCGAAAGGATGCC (((.(((....))).)))	-48.9 kcal/mol	62 °C
GGCTTCGAAAGAACCGCC ((((((....)))..)))	-21.1 kcal/mol	47.4 °C
GGCTTCGAAAGAACGGCC ((((((....)))..)))	-27.9 kcal/mol	43 °C
GGCTTCGAAAGAAGCGCC ((((((....)))..)))	-9.54 kcal/mol	57 °C
GGCTTCGAAAGAAGGGCC ((((((....)))..)))	-19.6 kcal/mol	40.4 °C
GGCTTCGGAAACGAGGTC (.(.(((....))).).)	-26.3 kcal/mol	39.3 °C
GGCTTGGAAACAAGCC ((((((....))))))	-31.2 kcal/mol	66.6 °C
GGCTTGGCGAAAGCCGCC (((..(((....))))))	-16.6 kcal/mol	68.8 °C
GGCTTGGGAAACCAGGCC (((.(((....))).)))	-49 kcal/mol	56.1 °C
GGCTTTGGAAACAAAGTC (.(((((....))))).)	-39.8 kcal/mol	48.9 °C
GGCTTTGGAAACAAGGCC (((.(((....))).)))	-40.5 kcal/mol	51.6 °C
GGCTTTGGAAACGAAGTC (.(((.(....).))).)	-14.7 kcal/mol	34.7 °C
GGGAAACGAAAGTTCCCC (((.(((....))).)))	-30.6 kcal/mol	51 °C
GGGAAAGGAAACTCTCCC ((((.((....)).))))	-17.2 kcal/mol	30.2 °C
GGGAACCGAAAGGTCCCC (((.(((....))).)))	-25.4 kcal/mol	58.1 °C
GGGAACCGAAAGGTGCCC (((.(((....))).)))	-41.4 kcal/mol	64.3 °C
GGGAACGAAAGTTACCCC ((((((....)))..)))	-20.2 kcal/mol	53.4 °C
GGGAACGAAAGTTTGCCC ((((((....)))..)))	-20.8 kcal/mol	31.8 °C
GGGAACGCGAAAGCGCCC (((..(((....))))))	-16.4 kcal/mol	46.5 °C
GGGAAGGGAAACCCTCCC ((((.((....)).))))	-28.1 kcal/mol	46.8 °C
